A selection: hits, their analogues and other compounds. The true share with any hit is near 7.9%.
SF-1 act – activators of human SF-1, primary screen, cell-based, CHO-K1, Gal4-SF-1 LBD, luciferase luminescence | Steroidogenic factor 1 (Homo sapiens), Q13285 | CHO-K1 Gal4-SF-1 LBD luciferase reporter; % increase over DMSO SF-1-specific signal | activation, % at 10 µM | hit rate 1.9% among 65,000;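 active = activation above the mean activation of all tested compounds plus 3 SD, cut at about 50% in these data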
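System: CHO-K1 cells with Gal4–hSF-1 LBD chimera plus Gal4-driven luciferase; quantity: 4,000 CHO-K1 cells per well; compound: one dose, 10 µM compound, 1% DMSO; times: 20 h compound treatment, 37 °C; measured by: SteadyLite luciferase luminescence; read-out: percent activation versus DMSO; benchmarks: DMSO and mock-transfected background; replicates: one test per compound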
D1 mod – D1 CRE-luciferase signal change, two-sided – cell-based, HEK293 D1, dopamine EC30, D1 allosteric modulator project, primary screen; dopamine EC30 potentiation; actives deviate in either direction; B-score at 10 µM; AID 641, 2007; hit rate 5.9% among 58,000; D(1A) dopamine receptor (Homo sapiens), P21728;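 active = luminescence count or its row- and column-corrected plate score outside the 99.7% band of the plate's sample wells, on either side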
Target sequence (P21728 whole entry, looked up): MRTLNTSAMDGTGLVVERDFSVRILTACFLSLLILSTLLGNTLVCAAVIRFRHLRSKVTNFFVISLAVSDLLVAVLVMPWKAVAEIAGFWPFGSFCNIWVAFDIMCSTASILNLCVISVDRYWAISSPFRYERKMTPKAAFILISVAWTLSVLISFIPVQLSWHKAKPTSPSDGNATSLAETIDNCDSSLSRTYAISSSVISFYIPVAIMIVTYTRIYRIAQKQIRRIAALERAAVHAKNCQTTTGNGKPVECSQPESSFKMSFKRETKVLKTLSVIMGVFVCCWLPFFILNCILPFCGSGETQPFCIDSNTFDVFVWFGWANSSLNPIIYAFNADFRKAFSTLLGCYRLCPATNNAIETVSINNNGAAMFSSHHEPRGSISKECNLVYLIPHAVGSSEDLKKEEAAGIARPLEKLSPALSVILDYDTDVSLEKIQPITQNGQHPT
RORA act – activators of orphan receptor RORA, primary screen, cell-based, luminescence. activation, % at 10 µM. CHO-K1 Gal4-RORA LBD luciferase reporter; percent increase over mock-subtracted basal signal. AID 560, 2006. hit rate 1.5% among 65,000;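 active = activation above the mean of all tested compounds plus 3 SD, cut at about 49% in these data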;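 also: 0% = DMSO-treated RORA cells and 100% = added signal equal to DMSO minus mock-transfected cells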
HEK293 NFkB inh – inhibitors of PMA/ionomycin-induced NF-kB reporter, primary screen, antigen receptor NF-kB inhibitor project, cell-based, HEK-293 luciferase reporter, luminescence | HEK-293 NF-kB luciferase reporter | inhibition, % at 3 µM | hit rate 0.21% among 62,000;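 active = inhibition above the mean of all tested compounds plus 3 SD, cut at about 40% in these data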;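 also: 0% = stimulated DMSO wells and 100% = 10 µM reference inhibitor 5653914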
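Timing: 1 h pretreatment, 16 h stimulation, 37 °C; system: HEK-293 cells with stable firefly luciferase reporter driven by four HIV NF-kB elements; doses: 3 µM once, 0.30% DMSO; measured by: luciferase luminescence; control set: DMSO and 10 µM reference inhibitor; repeats: single test; reagent: PMA plus ionomycin mix as NF-kB-activating stimulus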
JNK3 blocker – JNK3 kinase activity inhibitors, primary screen, biochemical, human, purified enzyme. Mitogen-activated protein kinase 10 (Homo sapiens), P53779. HTS. inhibition, % at 8 µM. hit rate 0.61% among 60,000; in the data active = inhibition above about 17%;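 also: 0% = DMSO and 100% = reference inhibitor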
D1 PAM confirm – D1 receptor positive allosteric modulators, retest, confirmation, cell-based, HEK293 D1, CRE-luciferase, duplicate. shares compounds with D1 mod. AID 642, 2007. dopamine EC30 potentiation; active compounds read high. hit rate 88% among 2,200. luminescence at 10 µM;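 active = luminescence in either of two replicates above the same-plate mean plus 3 SD of the low-dose dopamine control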
D1 no dopamine – D1 receptor agonism without dopamine, confirmation, mechanism study for D1 allosteric modulator project, cell-based, HEK293 D1, CRE-luciferase, secondary assay 1 | shares compounds with D1 mod | luminescence, no dopamine; active compounds read high | luminescence at 10 µM | hit rate 0.8% among 1,900; in the data active = luminescence above about 3900
Isoprot counter – isoproterenol response counter-screen activity for D1 modulators. shares compounds with D1 mod. HEK293 D1 CRE-luciferase, isoproterenol EC30 counter-screen. calls only at 10 µM. hit rate 63% among 2,200;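 active = luminescence in either replicate above plate mean of wells with a partly effective reference agonist dose plus 3 SD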;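 also: isoproterenol raises cAMP through native beta-adrenoceptor Gs so signal bypasses D1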
The depositor's hits bear a star; i = inactive; x = no result given; + = active, no number.

SMILES	SF-1 act	D1 mod	RORA act	HEK293 NFkB inh	JNK3 blocker	D1 PAM confirm	D1 no dopamine	Isoprot counter
COC(=O)Cc1[nH]nc2c1C(c1c[nH]c3ccccc13)C(C#N)=C(N)O2 (stereo not given)	17	8*	4	16	-4	10912*	x	+
CCCN(CCC)S(=O)(=O)c1cc(Br)cc2c1N(C(=O)CC)CC2	12	-0.78	-13	10	x	x	x	x
Cc1ccc(NC2c3ncccc3C(=O)N2C2CCCCC2)cc1C (stereo not given)	6	4.1*	-26	6	2	10752*	1620	+
CCn1ncc(Cl)c1C(=O)Nc1cc(Cl)ccc1Cl	-18	0.08	-25	6	4	x	x	x
CCOc1ccc(-c2cc3nc(C4CCN(C(=O)OC(C)(C)C)CC4)c(C(=O)O)cn3n2)cc1	3	13*	13	0	-6	13012*	1592	+
c1ccc(Cn2c(CNc3nc4ccccc4n3CCN3CCOCC3)nc3ccccc32)cc1	-4	0.9	-18	13	2	x	x	x
O=C(NCc1cccs1)C(Cc1ccccc1)n1cccc1 (stereo not given)	2	0.081	6	4	-2	x	x	x
CCOC(=O)CNC(=O)CSc1nc2cccnc2n1C1CCCCC1	-9	7.6*	-3	6	2	13776*	x	+
COc1ccc(-c2nnn(CC(=O)c3c[nH]c4ccccc34)n2)cc1OC	0	8.1*	4	9	0	19116*	1776	+
COc1cc([C@@H]2c3cc4c(cc3[C@H](O)[C@H]3COC(=O)[C@H]23)OCO4)cc(OC)c1OC	-78	7.1*	-50	x	0	8908*	1648	+
Nc1nc2n(n1)C(c1cccc(Br)c1)CC(c1ccccc1)N2 (stereo not given)	-9	37*	16	23	-2	18056*	1512	+
CCC(C)n1cnc2c(c1=O)c1nc3ccccc3nc1n2Cc1ccc2c(c1)OCO2 (stereo not given)	20	9.8*	-24	11	-8	14800*	1636	+
CCCc1cc(=O)[nH]c(SCC(=O)N2CCN(S(=O)(=O)c3ccc(C)cc3)C2)n1	6	0.0084	0	13	11	x	x	x
CCSc1oc(-c2ccco2)nc1S(=O)(=O)c1ccccc1	-24	3*	10	15	x	24204*	1844	+
N#CCCSc1ncnc2c1oc1ccccc12	-4	5.4*	2	2	28*	14144*	1812	+
COc1ccc(NC(=O)c2cc(-c3ccc(OC)c(OC)c3)on2)cc1OC	-13	-0.026	-13	7	-8	x	x	x
O=C(CC1SC(N2CCCCC2)=NC1=O)Nc1cccc(C(=O)O)c1 (stereo not given)	-11	0.047	-10	8	5	x	x	x
CCOC(=O)c1c(C)c(C(=O)NCc2ccc3c(c2)OCO3)c(C)n1CC	-5	2.7	2	10	-8	x	x	x
CCN1C(=C2C(=O)c3ccccc3C2=O)C=Cc2ccccc21	x	0.094	x	x	x	x	x	x
Cc1nc(SC2C=CS(=O)(=O)C2)n[nH]1 (stereo not given)	3	-0.26	-7	x	10	x	x	x
COc1ccc(-c2nc(N3CCCC3)nc3nn4c(C)cc(C)nc4c23)cc1	10	-0.82	16	4	-10	x	x	x
COc1ccccc1NC(=O)N(Cc1ccc2c(c1)OCO2)Cc1nc2ccccc2c(=O)[nH]1	-13	4.9*	-4	-3	1	5620*	1528	i
CC1CCc2c(sc3ncnc(N4CCOCC4)c23)C1 (stereo not given)	x	17*	x	x	x	13928*	1504	+
CCC(=O)N1CCc2cc(Br)cc(S(=O)(=O)NCC3CCCN3CC)c21 (stereo not given)	9	-0.36	0	9	x	x	x	x
O=C(Nc1nn[nH]n1)c1cccc(Oc2ccccc2)c1	7	0.57	8	6	x	x	x	x
